Results: ChEMBL document CHEMBL1124462, “Synthesis, DNA binding, and biological evaluation of synthetic precursors and novel analogues of netropsin” (J Med Chem, 1989)
≈ marks a conversion by molar mass, not a printed value.

Key:
Vero [1] = assay: Minimum cytotoxic concentration required to cause a microscopically detectable alteration of normal cell morphology and show antiviral activity in african green monkey (Vero B) cells; type: functional; settings: Chlorocebus sabaeus
Raji = assay: Dose required to inhibit Human B-Lymphoblast (Raji) cell proliferation by 50%; type: functional; settings: read-out: CD50 (the source's name)
FM3A = assay: In vitro inhibition of FM3A (murine mammary carcinoma) cell proliferation.; type: functional; settings: Mus musculus, read-out: CD50 (the source's name)
HeLa [2] = assay: Minimum inhibitory concentration required to reduce Coxsackie virus B4 induced cytopathogenicity by 50% in HeLa cells; type: functional; settings: Homo sapiens
Procedure, shortened: (§1)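 Cell cultures (PRK, HeLa or Vero B) are infected at 100 × CCID50. Cytopathogenicity is recorded once it reaches completion in the untreated virus-infected controls. The minimum inhibitory concentration is given in μg/mL.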

HeLa [3] = assay: Minimum cytotoxic concentration required to cause a microscopically detectable alteration of normal cell morphology and show antiviral activity in HeLa cells; type: functional; settings: Homo sapiens
Procedure, shortened: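 HeLa cell cultures exposed to compound for the same duration as the antiviral assay, then examined microscopically. The minimum cytotoxic concentration is the lowest level causing detectable alteration of normal cell morphology. Values are in μg/mL.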

L1210 = assay: Dose required to inhibit Murine leukemia (L1210) cell proliferation by 50%; type: functional; settings: Mus musculus, read-out: CD50 (the source's name)
Nucleic Acid [4] = assay: Association constant against the polynucleotide poly (dA-dT).; type: nucleic-acid assay
Procedure, shortened: (§2)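 Competition with ethidium bromide binding at 25 °C in 0.01 M cacodylate buffer, pH 7.0, with 1.26 μM ethidium bromide and 1 μM polynucleotide. Bound ethidium is estimated from its fluorescence increase (V = 34 for poly(dA-dT), 25 for poly(dG-dC)). IC50 for 50% ethidium displacement comes from a fitted competition sigmoid. Kapp is calculated from IC50 assuming a binding size of four base pairs.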

Nucleic Acid [5] = assay: Ratio of association constant of poly (dA-dT) and poly (dG-dC); type: nucleic-acid assay
Procedure, shortened: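 Kapp for poly(dA-dT) and for poly(dG-dC) is each determined by ethidium bromide competition in 0.01 M cacodylate, pH 7.0, 25 °C, with 1.26 μM ethidium and 1 μM polynucleotide. IC50 comes from a fitted competition sigmoid and is converted to Kapp assuming a four-base-pair binding size. The ratio is taken between the two polynucleotides.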

Human alphaherpesvirus 2 = assay: Minimum inhibitory concentration required to reduce herpes simplex virus-2(G) induced cytopathogenicity by 50% in primary rabbit kidney cells (PRK); type: functional; procedure, shortened: as §1
Human alphaherpesvirus 1 = assay: Minimum inhibitory concentration required to reduce herpes simplex virus-1 (KOS) induced cytopathogenicity by 50% in primary rabbit kidney cells(PRK); type: functional; procedure, shortened: as §1
[6] = system: Vesicular stomatitis virus; assay: Minimum inhibitory concentration required to reduce vesicular stomatitis virus induced cytopathogenicity by 50% in primary rabbit kidney cells (PRK); type: functional
Oryctolagus cuniculus = species: Oryctolagus cuniculus; assay: Minimum cytotoxic concentration required to cause a microscopically detectable alteration of normal cell morphology and show antiviral activity in primary rabbit kidney (PRK) cells; type: functional
[7] = Dose required to inhibit Human T-Lymphoblast (Molt/4F) cell proliferation by 50%; type: functional; settings: read-out: CD50 (the source's name)
Sindbis virus = assay: Minimum inhibitory concentration required to reduce Sindbis virus induced cytopathogenicity by 50% in african green monkey (VeroB) cells; type: functional; procedure, shortened: as §1
Vero [8] = assay: Minimum inhibitory concentration required to reduce parainfluenza virus-3 induced cytopathogenicity by 50% in african green monkey (VeroB) cells; type: functional, Human respirovirus 3; settings: Chlorocebus sabaeus; procedure, shortened: as §1
[9] = system: Mammalian orthoreovirus 1; assay: Minimum inhibitory concentration required to reduce reovirus-1 induced cytopathogenicity by 50% in african green monkey (VeroB)cells; type: functional; procedure, shortened: as §1
Semliki Forest virus = assay: Minimum inhibitory concentration required to reduce semliki forest virus induced cytopathogenicity by 50% in african green monkey (VeroB) cells; type: functional; procedure, shortened: as §1
Nucleic Acid [10] = assay: Association constant against polynucleotide poly (dG-dC); type: nucleic-acid assay; procedure, shortened: as §2
Vero [11] = assay: Minimum inhibitory concentration required to reduce Coxsackie virus B4 induced cytopathogenicity by 50% in african green monkey (VeroB) cells; type: functional, Coxsackievirus B4; settings: Chlorocebus sabaeus; procedure, shortened: as §1

Compound	MCC (Vero [1])	CC50 (Raji)	CC50 (FM3A)	MIC (HeLa [2])	MCC (HeLa [3])	CC50 (L1210)	K app (Nucleic Acid [4])	Ratio (Nucleic Acid [5])	MIC (Human alphaherpesvirus 2)	MIC (Human alphaherpesvirus 1)	MIC [6]	MCC (Oryctolagus cuniculus)	CC50 [7]	MIC (Sindbis virus)	MIC (Vero [8])	MIC [9]	MIC (Semliki Forest virus)	K app (Nucleic Acid [10])	MIC (Vero [11])
CC(NC(=O)c1cc(NC(=O)c2cc(NC(=O)CNC(=N)N)cn2C)cn1C)C(=O)OC(C)(C)C (stereo not drawn)	> 400 µg/mL	> 100 µg/mL	> 100 µg/mL	> 400 µg/mL	> 400 µg/mL	> 100 µg/mL	8700 M⁻¹	0.87	> 400 µg/mL	> 400 µg/mL	> 400 µg/mL	>400 µg/mL	> 100 µg/mL	> 400 µg/mL	> 400 µg/mL	> 400 µg/mL	> 400 µg/mL	10000 M⁻¹	> 400 µg/mL
Cn1cc(NC(=O)c2cc([N+](=O)[O-])cn2C)cc1C(=O)O	> 400 µg/mL	> 100 µg/mL	> 100 µg/mL	> 400 µg/mL	> 400 µg/mL	> 100 µg/mL			> 400 µg/mL	> 400 µg/mL	> 400 µg/mL	>400 µg/mL	> 100 µg/mL	> 400 µg/mL	> 200 µg/mL	> 400 µg/mL	> 400 µg/mL		150 µg/mL (≈ 513 µM)
Cn1cc([N+](=O)[O-])cc1C(=O)NCCC(=N)N	> 400 µg/mL	> 50 µg/mL		> 400 µg/mL	> 400 µg/mL	> 50 µg/mL	< 100 M⁻¹		> 200 µg/mL	> 200 µg/mL	> 400 µg/mL	>400 µg/mL	> 50 µg/mL	> 200 µg/mL	> 200 µg/mL	> 200 µg/mL	> 200 µg/mL	< 100 M⁻¹	> 200 µg/mL
CC(NC(=O)C(C)NC(=O)c1cc(NC(=O)c2cc(NC(=O)CNC(=N)N)cn2C)cn1C)C(=O)O (stereo not drawn)	> 400 µg/mL	> 100 µg/mL	> 100 µg/mL	> 400 µg/mL	> 400 µg/mL	> 100 µg/mL	1200 M⁻¹	1	> 400 µg/mL	> 400 µg/mL	> 400 µg/mL	>400 µg/mL	> 100 µg/mL	> 400 µg/mL	> 400 µg/mL	> 200 µg/mL	> 400 µg/mL	1200 M⁻¹	> 400 µg/mL
C[C@H](NC(=O)c1cc(NC(=O)c2cc(NC(=O)CNC(=N)N)cn2C)cn1C)C(=O)N[C@@H](C)C(=O)N[C@@H](C)C(=O)OC(C)(C)C	> 400 µg/mL	> 100 µg/mL	> 100 µg/mL	> 400 µg/mL	> 400 µg/mL	> 100 µg/mL	20000 M⁻¹	6.06	> 100 µg/mL	> 100 µg/mL	> 200 µg/mL	400 µg/mL	> 100 µg/mL	> 400 µg/mL	> 400 µg/mL	> 200 µg/mL	> 400 µg/mL	3300 M⁻¹	> 200 µg/mL
Cn1cc([N+](=O)[O-])cc1C(=O)O	> 400 µg/mL	> 100 µg/mL	> 100 µg/mL	> 400 µg/mL	> 400 µg/mL	> 100 µg/mL			> 400 µg/mL	> 400 µg/mL	> 400 µg/mL	>400 µg/mL	> 100 µg/mL	> 400 µg/mL	> 400 µg/mL	> 400 µg/mL	> 400 µg/mL		> 200 µg/mL
CC(NC(=O)c1cc(NC(=O)c2cc(NC(=O)CNC(=N)N)cn2C)cn1C)C(=O)O (stereo not drawn)	> 200 µg/mL	> 100 µg/mL	> 100 µg/mL	> 200 µg/mL	> 200 µg/mL	> 100 µg/mL	< 100 M⁻¹		> 200 µg/mL	> 200 µg/mL	> 200 µg/mL	>200 µg/mL	> 100 µg/mL	> 200 µg/mL	> 200 µg/mL	> 200 µg/mL	> 200 µg/mL	< 100 M⁻¹	> 200 µg/mL
C[C@H](NC(=O)[C@H](C)NC(=O)[C@H](C)NC(=O)c1cc(NC(=O)c2cc(NC(=O)CNC(=N)N)cn2C)cn1C)C(=O)O	> 400 µg/mL	> 100 µg/mL	> 100 µg/mL	> 400 µg/mL	> 400 µg/mL	> 100 µg/mL	< 100 M⁻¹	< 0.02	> 400 µg/mL	> 400 µg/mL	> 400 µg/mL	>400 µg/mL	> 100 µg/mL	> 400 µg/mL	> 400 µg/mL	> 200 µg/mL	> 400 µg/mL	5000 M⁻¹	> 400 µg/mL
